Data on 4 compounds can be found in ChEMBL document CHEMBL1681735, “One step synthesis of 2-hydroxymethylisoflavone and their osteogenic activity” (2011).

Active and inactive are the calls of the source. The rule behind the calls is not given here.

Assay [1] has as its system Calvarial cell. The assay can be described thus: (§1) Induction of osteogenic activity in rat Calvarial cells assessed as fold increase in OCN gene expression after 48 hrs by qPCR relative to untreated control. It is filed as functional. Put shortly: (§2)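 Osteoblasts cultured with or without compound for 48 h, then qPCR. Cycling: 95 °C 5 min, then 40 cycles of 94 °C 2 min, 62 °C 30 s annealing/extension and 72 °C 30 s. Normalized to GAPDH. Compared with vehicle-treated cells; mean SEM, n = 3.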
(Real-time PCR tracks product formation cycle by cycle.)

In assay [2] the test system is Calvarial cell. The assay can be described thus: (§3) Induction of osteogenic activity in rat Calvarial cells assessed as fold increase in BMP-2 gene expression after 48 hrs by qPCR relative to untreated control. The assay is classed as functional. The method in brief: as §2
The nature of assay [3]: (§4) Induction of osteogenic activity in rat Calvarial cells assessed as fold increase in Runx-2 gene expression after 48 hrs by qPCR relative to untreated control. It is filed as functional, Calvarial cell. The method in brief:
as §2

Assay [4] has as its system Calvarial cell. The assay can be described thus: Induction of osteoblast differentiation in rat Calvarial cells assessed as increase in alkaline phosphatase activity at 10^-12 to 10^-6 M by spectrophotometry. The assay is classed as functional, cell-based. The method in brief:
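Rat calvarial osteoblasts trypsinized at 70–80% confluence (0.02% trypsin-EDTA). 2 × 10³ cells seeded in α-MEM with 10% FBS plus 50 µg/ml ascorbate and 10 mM glycerophosphate. Exposed to 10^-12 to 10^-6 M for 48 h; isoformononetin 10^-8 M as positive control. Total ALP read at 405 nm with PNPP 10 mmol/L in diethanolamine buffer (1 mol/L, pH 9.8), 0.5 mmol/L MgCl₂. Mean SEM, n = 6.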

Assay [5] can be described thus: as §1. The assay is classed as functional, Calvarial cell. The method in brief: as §2
The nature of assay [6]: as §3. The assay is classed as functional, Calvarial cell. Put shortly: as §2
The test system of assay [7] is Calvarial cell. The description is as §4. The assay is classed as functional. The method in brief:
as §2

With `O=c1c(-c2ccccc2)c(CO)oc2cc(O)ccc12`, the outcome in assay [1] and in assay [2] was inactive. For the same compound, the “fold change (FC)” value in assay [3] was 6.5. Moreover, the outcome in assay [4] was Active.

Take `COc1ccc(-c2c(CO)oc3ccccc3c2=O)c(O)c1`: the figures for the “fold change (FC)” value in assay [5], in assay [6] and in assay [3] were 2, 2 and 8, respectively. Further, in assay [4], the result was Active.

In the case of `O=c1c(-c2ccccc2)c(CO)oc2ccccc12`, the result in assay [1] and in assay [7] was inactive. For the same compound, the “fold change (FC)” value in assay [6] was determined as 2.5. In assay [4], the result was Active.

For `COc1ccc(-c2c(CO)oc3cc(O)ccc3c2=O)cc1`, the outcome in assay [1], in assay [2] and in assay [7] was inactive. Also, the result in assay [4] was Active.
